Laboratory results as given in publication PMC2860721 (Journal of medicinal chemistry, 2010).
≈ marks a conversion by molar mass, not a printed value.

Key:
HIV [1] = settings: cited from earlier work
HIV [2] = settings: cited from earlier work; remark: listed apart in the source
mock-infected MT-2 cells = assay: Compound toxicity by XTT in mock-infected MT-2 cells; assay type: cell-based; settings: Homo sapiens, MT2, read-out: IC50 (concentration that inhibits mock-infected cell growth by 50%)
HIV-1NL4-3 = HIV-1NL4-3 replication inhibition assay in MT-4 lymphocytes; assay type: cell-based; settings: HIV-1NL4-3 infected MT-4 lymphocytes
Method in brief: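 MT-4 cells infected with HIV-1 NL4-3 or NL4-3 variants at MOI 0.01. Culture supernatants collected on day 4 post-infection. Viral replication read out by p24 antigen capture ELISA.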

## C=C(C)C1CCC2(C(=O)O)CCC3(C)C(CCC4C5(C)CCC(OC(=O)C(C)(C)CC(=O)O)C(C)(C)C5CCC43C)C12 (centres unmarked) [3-O-(2′,2′-dimethylsuccinyl) BA]
HIV [1]
  EC50: 2.7 µM

## CC1(C)C=C2[C@H]3CC[C@@H]4[C@@]5(C)CCC(=O)C(C)(C)[C@@H]5CC[C@@]4(C)[C@]3(C)CC[C@@]2(C(=O)O)CC1 [Compound 3, moronic acid]
HIV [2]
  EC50 (anti-HIV activity): 0.1 µg/mL (≈ 0.22 µM)

## C=C(C)[C@@H]1CC[C@]2(C(=O)O)CC[C@]3(C)[C@H](CC[C@@H]4[C@@]5(C)CC[C@H](OC(=O)C[C@H](C)C(=O)O)C(C)(C)[C@@H]5CC[C@]43C)[C@@H]12 [Compound 10, 3β-O-(3′S-Methylsuccinyl)-betulinic acid]
mock-infected MT-2 cells
  IC50: 32.8 µM

## C=C(C)[C@@H]1CC[C@]2(C(=O)O)CC[C@]3(C)[C@H](CC[C@@H]4[C@@]5(C)CC[C@H](OC(=O)C[C@](C)(CC)C(=O)O)C(C)(C)[C@@H]5CC[C@]43C)[C@@H]12 [Compound 12a, 3β-O-(3′S-Ethylmethylsuccinyl)-betulinic acid]
HIV-1NL4-3
  antiviral activity: active

## C=C(C)[C@@H]1CC[C@]2(C(=O)O)CC[C@]3(C)[C@H](CC[C@@H]4[C@@]5(C)CC[C@H](OC(=O)C[C@@](C)(CC)C(=O)O)C(C)(C)[C@@H]5CC[C@]43C)[C@@H]12 [Compound 12b, 3β-O-(3′R-Ethylmethylsuccinyl)-betulinic acid]
HIV-1NL4-3
  antiviral activity: no antiviral activity
